Measured values from ChEMBL document CHEMBL3585281, “Antibacterial Labdane Diterpenoids from Vitex vestita” (2015).
≈ marks a conversion by molar mass, not a printed value.

Tests used:
Format in all cases: functional
Bacillus cereus [1] = assay: Antibacterial activity against Bacillus cereus N190 after 18 hrs by agar dilution method; details: N190, 18 h
In short: (§1)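 Agar-dilution MIC against Gram-positive strains. Compounds in DMSO, geometric dilutions giving final 100−0.75 mg/L in Mueller Hinton agar. Strains grown 18 h at 37 °C in trypticase soy broth, diluted in sterile water, spotted by Steers inoculator (about 1000 UFC/spot). Plates incubated 18 h at 37 °C; DMSO blank; ofloxacin positive control. MIC = lowest concentration with no visible growth.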

[2] = test system: Enterococcus casseliflavus; assay: Antibacterial activity against Enterococcus casseliflavus N487 after 18 hrs by agar dilution method; details: N487, 18 h; in short: as §1
[3] = test system: Staphylococcus saprophyticus; assay: Antibacterial activity against Staphylococcus saprophyticus E260 after 18 hrs by agar dilution method; details: E260, 18 h; in short: as §1
Enterococcus faecium [4] = assay: Antibacterial activity against Enterococcus faecium N733 after 18 hrs by agar dilution method; details: N733, 18 h; in short: as §1
Listeria monocytogenes [5] = assay: Antibacterial activity against Listeria monocytogenes CIP 103575 after 18 hrs by agar dilution method; details: CIP 103575, 18 h; in short: as §1
[6] = test system: Staphylococcus epidermidis; assay: Antibacterial activity against Staphylococcus epidermidis CIP 53124 after 18 hrs by agar dilution method; details: CIP 53124, 18 h; in short: as §1
Enterococcus faecium [7] = assay: Antibacterial activity against Enterococcus faecium N823 after 18 hrs by agar dilution method; details: N823, 18 h; in short: as §1
[8] = test system: Enterococcus casseliflavus; assay: Antibacterial activity against Enterococcus casseliflavus CIP 103018 after 18 hrs by agar dilution method; details: CIP 103018, 18 h; in short: as §1
Streptococcus agalactiae = assay: Antibacterial activity against Streptococcus agalactiae CIP 103227 after 18 hrs by agar dilution method; details: ATCC 13813, 18 h; in short: as §1
[9] = test system: Staphylococcus haemolyticus; assay: Antibacterial activity against Staphylococcus haemolyticus CIP 8156 after 18 hrs by agar dilution method; details: CIP 8156, 18 h; in short: as §1
Bacillus cereus [10] = assay: Antibacterial activity against Bacillus cereus CIP 6624 after 18 hrs by agar dilution method; details: CIP 6624, 18 h; in short: as §1
Enterococcus faecalis [11] = assay: Antibacterial activity against Enterococcus faecalis CIP 104676 after 18 hrs by agar dilution method; details: CIP 104676, 18 h; in short: as §1
Listeria monocytogenes [12] = assay: Antibacterial activity against Listeria monocytogenes N851 after 18 hrs by agar dilution method; details: N851, 18 h; in short: as §1
Enterococcus hirae = assay: Antibacterial activity against Enterococcus hirae CIP 5855 after 18 hrs by agar dilution method; details: CIP 5855, 18 h; in short: as §1
Staphylococcus aureus [13] = assay: Antibacterial activity against Staphylococcus aureus ATCC 25923 after 18 hrs by agar dilution method; details: ATCC 25923, 18 h; in short: as §1
[14] = test system: Staphylococcus saprophyticus; assay: Antibacterial activity against Staphylococcus saprophyticus CIP 76125 after 18 hrs by agar dilution method; details: CIP 76125, 18 h; in short: as §1
Bacillus cereus [15] = assay: Antibacterial activity against Bacillus cereus N258 after 18 hrs by agar dilution method; details: N258, 18 h; in short: as §1
Corynebacterium striatum = assay: Antibacterial activity against Corynebacterium striatum N840 after 18 hrs by agar dilution method; details: N840, 18 h; in short: as §1
Enterococcus faecalis [16] = assay: Antibacterial activity against Enterococcus faecalis N520 after 18 hrs by agar dilution method; details: N520, 18 h; in short: as §1
Enterococcus durans = assay: Antibacterial activity against Enterococcus durans CIP 104999 after 18 hrs by agar dilution method; details: CIP 104999, 18 h; in short: as §1
Listeria monocytogenes [17] = assay: Antibacterial activity against Listeria monocytogenes N836 after 18 hrs by agar dilution method; details: N836, 18 h; in short: as §1
Enterococcus faecalis [18] = assay: Antibacterial activity against Enterococcus faecalis N491 after 18 hrs by agar dilution method; details: N491, 18 h; in short: as §1
Staphylococcus aureus [19] = assay: Antibacterial activity against Staphylococcus aureus CIP 53156 after 18 hrs by agar dilution method; details: CIP 53156, 18 h; in short: as §1
[20] = test system: Staphylococcus lugdunensis; assay: Antibacterial activity against Staphylococcus lugdunensis ATCC 43809 after 18 hrs by agar dilution method; details: ATCC 43809, 18 h; in short: as §1
[21] = test system: Staphylococcus intermedius; assay: Antibacterial activity against Staphylococcus intermedius N987 after 18 hrs by agar dilution method; details: N987, 18 h; in short: as §1
Listeria monocytogenes [22] = assay: Antibacterial activity against Listeria monocytogenes N783 after 18 hrs by agar dilution method; details: N783, 18 h; in short: as §1
Enterococcus faecium [23] = assay: Antibacterial activity against Enterococcus faecium N507 after 18 hrs by agar dilution method; details: N507, 18 h; in short: as §1
Bacillus cereus [24] = assay: Antibacterial activity against Bacillus cereus N349 after 18 hrs by agar dilution method; details: N349, 18 h; in short: as §1
Enterococcus faecalis [25] = assay: Antibacterial activity against Enterococcus faecalis N518 after 18 hrs by agar dilution method; details: N518, 18 h; in short: as §1
Mammaliicoccus sciuri = assay: Antibacterial activity against Staphylococcus sciuri N993 after 18 hrs by agar dilution method; details: N993, 18 h; in short: as §1
Staphylococcus aureus [26] = assay: Antibacterial activity against Staphylococcus aureus CIP 483 after 18 hrs by agar dilution method; details: CIP 483, 18 h; in short: as §1
Enterococcus faecium [27] = assay: Antibacterial activity against Enterococcus faecium N490 after 18 hrs by agar dilution method; details: N490, 18 h; in short: as §1
Enterococcus faecium [28] = assay: Antibacterial activity against Enterococcus faecium CIP 107387 after 18 hrs by agar dilution method; details: CIP 107387, 18 h; in short: as §1
Enterococcus avium = assay: Antibacterial activity against Enterococcus avium CIP 104053 after 18 hrs by agar dilution method; details: CIP 104053, 18 h; in short: as §1
Staphylococcus aureus [29] = assay: Antibacterial activity against Staphylococcus aureus CIP 53154 after 18 hrs by agar dilution method; details: CIP 53154, 18 h; in short: as §1
Enterococcus gallinarum [30] = assay: Antibacterial activity against Enterococcus gallinarum N492 after 18 hrs by agar dilution method; details: N492, 18 h; in short: as §1
Staphylococcus aureus [31] = assay: Antibacterial activity against Staphylococcus aureus CIP 7625 after 18 hrs by agar dilution method; details: CIP 7625, 18 h; in short: as §1
Enterococcus gallinarum [32] = assay: Antibacterial activity against Enterococcus gallinarum N489 after 18 hrs by agar dilution method; details: N489, 18 h; in short: as §1
Staphylococcus aureus [33] = assay: Antibacterial activity against Staphylococcus aureus ATCC 9144 oxford after 18 hrs by agar dilution method; in short: as §1
Staphylococcus aureus [34] = assay: Antibacterial activity against Staphylococcus aureus CIP 5710 after 18 hrs by agar dilution method; details: CIP 5710, 18 h; in short: as §1
Staphylococcus aureus [35] = assay: Antibacterial activity against Staphylococcus aureus CRBIP 2121 after 18 hrs by agar dilution method; details: CRBIP 2121, 18 h; in short: as §1
Bacillus spizizenii = assay: Antibacterial activity against Bacillus subtilis ATCC 6633 after 18 hrs by agar dilution method; details: ATCC 6633, 18 h; in short: as §1
Enterococcus gallinarum [36] = assay: Antibacterial activity against Enterococcus gallinarum CIP 105985 after 18 hrs by agar dilution method; details: CIP 105985, 18 h; in short: as §1
Enterococcus faecalis [37] = assay: Antibacterial activity against Enterococcus faecalis CIP 103214 after 18 hrs by agar dilution method; details: CIP 103214, 18 h; in short: as §1
Listeria innocua = assay: Antibacterial activity against Listeria innocua E044 after 18 hrs by agar dilution method; details: E044, 18 h; in short: as §1
Enterococcus faecium [38] = assay: Antibacterial activity against Enterococcus faecium CIP 103014 after 18 hrs by agar dilution method; details: CIP 103014, 18 h; in short: as §1

`CC1COc2c(N3CCN(C)CC3)c(F)cc3c(=O)c(C(=O)O)cn1c23` (stereo unspecified) [OFLOXACIN] showed an MIC (Bacillus cereus [1]) of 0.7 µM (≈ 0.253 µg/mL), an MIC [2] of 11 µM (≈ 3.98 µg/mL) and an MIC [3] of 3 µM (≈ 1.08 µg/mL). The MIC (Enterococcus faecium [4]) was greater than 354 µM, the MIC (Listeria monocytogenes [5]) was 6 µM (≈ 2.17 µg/mL) and the MIC [6] was 1.4 µM (≈ 0.506 µg/mL). For the same molecule, the MIC (Enterococcus faecium [7]) was 354 µM (≈ 128 µg/mL), the MIC [8] was 11 µM (≈ 3.98 µg/mL) and the MIC (Streptococcus agalactiae) was 1.4 µM (≈ 0.506 µg/mL). The MIC [9] was 0.7 µM (≈ 0.253 µg/mL), the MIC (Bacillus cereus [10]) was 0.7 µM (≈ 0.253 µg/mL) and the MIC (Enterococcus faecalis [11]) was 3 µM (≈ 1.08 µg/mL). It also gave an MIC (Listeria monocytogenes [12]) of 6 µM (≈ 2.17 µg/mL), an MIC (Enterococcus hirae) of 3 µM (≈ 1.08 µg/mL) and an MIC (Staphylococcus aureus [13]) of 1.4 µM (≈ 0.506 µg/mL). The MIC [14] was 3 µM (≈ 1.08 µg/mL), the MIC (Bacillus cereus [15]) was 0.7 µM (≈ 0.253 µg/mL) and the MIC (Corynebacterium striatum) was greater than 354 µM. The MIC (Enterococcus faecalis [16]) was 354 µM (≈ 128 µg/mL), the MIC (Enterococcus durans) was 1.4 µM (≈ 0.506 µg/mL) and the MIC (Listeria monocytogenes [17]) was 6 µM (≈ 2.17 µg/mL). For the same molecule, the MIC (Enterococcus faecalis [18]) was 6 µM (≈ 2.17 µg/mL), the MIC (Staphylococcus aureus [19]) was 0.7 µM (≈ 0.253 µg/mL) and the MIC [20] was 3 µM (≈ 1.08 µg/mL). The MIC [21] was 89 µM (≈ 32.2 µg/mL), the MIC (Listeria monocytogenes [22]) was 6 µM (≈ 2.17 µg/mL) and the MIC (Enterococcus faecium [23]) was 354 µM (≈ 128 µg/mL). For the same molecule, the MIC (Bacillus cereus [24]) was 1.4 µM (≈ 0.506 µg/mL), the MIC (Enterococcus faecalis [25]) was 11 µM (≈ 3.98 µg/mL) and the MIC (Mammaliicoccus sciuri) was 3 µM (≈ 1.08 µg/mL). For the same molecule, the MIC (Staphylococcus aureus [26]) was 0.7 µM (≈ 0.253 µg/mL), the MIC (Enterococcus faecium [27]) was 6 µM (≈ 2.17 µg/mL) and the MIC (Enterococcus faecium [28]) was 177 µM (≈ 64 µg/mL). For the same molecule, the MIC (Enterococcus avium) was 6 µM (≈ 2.17 µg/mL), the MIC (Staphylococcus aureus [29]) was 0.7 µM (≈ 0.253 µg/mL) and the MIC (Enterococcus gallinarum [30]) was 11 µM (≈ 3.98 µg/mL). It also gave an MIC (Staphylococcus aureus [31]) of 1.4 µM (≈ 0.506 µg/mL), an MIC (Enterococcus gallinarum [32]) of 6 µM (≈ 2.17 µg/mL) and an MIC (Staphylococcus aureus [33]) of 0.7 µM (≈ 0.253 µg/mL). It also gave an MIC (Staphylococcus aureus [34]) of 0.7 µM (≈ 0.253 µg/mL), an MIC (Staphylococcus aureus [35]) of 177 µM (≈ 64 µg/mL) and an MIC (Bacillus spizizenii) of no more than 0.2 µM. The MIC (Enterococcus gallinarum [36]) was 11 µM (≈ 3.98 µg/mL), the MIC (Enterococcus faecalis [37]) was 3 µM (≈ 1.08 µg/mL) and the MIC (Listeria innocua) was 11 µM (≈ 3.98 µg/mL). It also gave an MIC (Enterococcus faecium [38]) of 22 µM (≈ 7.95 µg/mL).
